Source: ChEMBL document CHEMBL3414471 (J Med Chem, 2015)
Activity calls are given as the source filed them. No cut-off for these calls is given here.

Columns and labels:
[1] = species: Homo sapiens; experiment: Selectivity ratio of EC50 for human 5-HT2B receptor to EC50 for human 5HT2C receptor
[2] = target: T1, 5-hydroxytryptamine receptor 2C (Homo sapiens, UniProt P28335); experiment: Agonist activity at human 5-HT2C receptor expressed in HEK293 cells assessed as calcium flux by FLIPR assay; format: functional, cell-based
T1 sequence (P28335 whole entry): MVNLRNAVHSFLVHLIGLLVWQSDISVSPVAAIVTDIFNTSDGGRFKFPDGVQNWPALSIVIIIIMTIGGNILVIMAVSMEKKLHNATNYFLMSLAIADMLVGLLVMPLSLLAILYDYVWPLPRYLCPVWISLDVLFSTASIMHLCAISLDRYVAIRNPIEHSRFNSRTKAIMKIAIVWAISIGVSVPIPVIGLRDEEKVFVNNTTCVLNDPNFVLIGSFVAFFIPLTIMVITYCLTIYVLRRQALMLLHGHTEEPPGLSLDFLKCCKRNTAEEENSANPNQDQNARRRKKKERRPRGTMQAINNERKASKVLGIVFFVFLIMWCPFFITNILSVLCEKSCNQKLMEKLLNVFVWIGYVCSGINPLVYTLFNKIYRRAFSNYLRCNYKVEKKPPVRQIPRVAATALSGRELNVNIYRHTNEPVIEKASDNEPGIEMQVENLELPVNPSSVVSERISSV

[3] = target: T2, 5-hydroxytryptamine receptor 2B (Homo sapiens, UniProt P41595); experiment: Agonist activity at human 5-HT2B receptor expressed in HEK293 cells assessed as calcium flux by FLIPR assay; format: functional, cell-based
[4] = target: T3, 5-hydroxytryptamine receptor 2A (Homo sapiens, UniProt P28223); experiment: Agonist activity at human 5-HT2A receptor expressed in HEK293 cells assessed as calcium flux at 10 uM by FLIPR assay; format: functional, cell-based
Method in brief: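 Flp-In-293 cells stably expressing human 5-HT2A, 5-HT2B or 5-HT2C-INI, grown in DMEM with 10% dialyzed FBS, then plated for 24 h in 1% dialyzed FBS. Cells were loaded 1 h at 37 °C with calcium dye in Hepes-buffered HBSS, pH 7.40, containing 2.5 mM probenecid. FLIPR read 10 s baseline, then 120 s after drug addition.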

[5] = target: T2, 5-hydroxytryptamine receptor 2B; experiment: Agonist activity at human 5-HT2B receptor expressed in HEK293 cells assessed as calcium flux by FLIPR assay relative to 5-HT; format: functional, cell-based
Method in brief: (§1)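 Flp-In-293 cells stably expressing human 5-HT2A, 5-HT2B or 5-HT2C-INI; grown 24–48 h in DMEM/10% dialyzed FBS, plated on poly-L-Lys at 12000 cells/well in 1% dialyzed FBS for 24 h. Loaded 1 h at 37 °C with calcium dye in HBSS, 20 mM Hepes pH 7.40, 2.5 mM probenecid.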

[6] = target: T4, 5-hydroxytryptamine receptor 2C (Homo sapiens) (UniProt P28335); experiment: Agonist activity at human 5-HT2C receptor expressed in HEK293 cells assessed as calcium flux by FLIPR assay relative to 5-HT; format: functional, cell-based; method in brief: as §1
T4 sequence (whole entry): T1 sequence (P28335 whole entry)

[7] = tested on: Salmonella typhimurium; experiment: Mutagenic activity in Salmonella typhimurium TA1535 at 10 to 100 uM by ames test; format: toxicity, organism-based; details: salmonella enterica subsp. enterica serovar typhimurium
Method in brief: (§2)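 Ames fluctuation test in Salmonella strains TA98, TA100, TA1535 and TA1537, with and without S9, at 10, 50 and 100 µM; scored negative or positive.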

[8] = tested on: Salmonella typhimurium; experiment: Mutagenic activity in Salmonella typhimurium TA100 at 10 to 100 uM by ames test; format: toxicity, organism-based; details: salmonella enterica subsp. enterica serovar typhimurium; method in brief: as §2
[9] = target: CYP2D6 (Homo sapiens, UniProt P10635); experiment: Inhibition of human CYP2D6 using dextromethorphan as substrate at 10 uM; format: ADME; details: probe dextromethorphan
[10] = tested on: Salmonella typhimurium; experiment: Mutagenic activity in Salmonella typhimurium TA1537 at 10 to 100 uM by ames test in presence of S9 mixture; format: toxicity, organism-based; details: salmonella enterica subsp. enterica serovar typhimurium; method in brief: as §2
[11] = tested on: Salmonella typhimurium; experiment: Mutagenic activity in Salmonella typhimurium TA100 at 10 to 100 uM by ames test in presence of S9 mixture; format: toxicity, organism-based; details: salmonella enterica subsp. enterica serovar typhimurium; method in brief: as §2
[12] = Plasma concentration in CD1 mouse at 10 mg/kg, ip after 0.5 hrs; format: ADME, organism-based; parameters: dose 10 mg/kg, route intraperitoneal
Method in brief: (§3)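 CD1 mice received a single 10 mg/kg ip dose formulated in pure water. Brain (ng/g) and plasma (ng/mL) levels were measured at 0.5 and 2 h. Brain/plasma ratio assumed a brain tissue density of 1 g/mL.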

[13] = target: T3, 5-hydroxytryptamine receptor 2A; experiment: Agonist activity at human 5-HT2A receptor expressed in HEK293 cells assessed as calcium flux by FLIPR assay; format: functional, cell-based
[14] = tested on: Salmonella typhimurium; experiment: Mutagenic activity in Salmonella typhimurium TA98 at 10 to 100 uM by ames test in presence of S9 mixture; format: toxicity, organism-based; details: salmonella enterica subsp. enterica serovar typhimurium; method in brief: as §2
[15] = tested on: Mus musculus; experiment: Antipsychotic activity in C57BL/6J mouse assessed as reduction of amphetamine-induced locomotor activity at 10 to 20 mg/kg, ip administered 15 mins prior to amphetamine challenge measured for 105 mins by open field test relative to vehicle-treated control; format: functional, organism-based
[16] = target: CYP2C19 (Homo sapiens, UniProt P33261); experiment: Inhibition of human CYP2C19 using omeprazole as substrate at 10 uM; format: ADME; details: probe omeprazole
[17] = tested on: Salmonella typhimurium; experiment: Mutagenic activity in Salmonella typhimurium TA98 at 10 to 100 uM by ames test; format: toxicity, organism-based; details: salmonella enterica subsp. enterica serovar typhimurium; method in brief: as §2
[18] = Drug uptake in CD1 mouse brain at 10 mg/kg, ip after 2 hrs; format: ADME, organism-based; parameters: dose 10 mg/kg, route intraperitoneal; details: read-out: Drug uptake; method in brief: as §3
[19] = Permeability from apical to basolateral side in human Caco2 cells at pH 7.4; format: ADME, cell-based; details: caco-2, pH 7.4
Method in brief: (§4)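 Caco-2 monolayer permeability measured A–B and B–A in pH 7.4 buffer, reported as ×10−6 cm/s; A–B/B–A ratio derived from these.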

[20] = Permeability from basolateral to apical side in human Caco2 cells at pH 7.4; format: ADME, cell-based; details: caco-2, pH 7.4; method in brief: as §4
[21] = Drug uptake in CD1 mouse brain at 10 mg/kg, ip after 0.5 hrs; format: ADME, organism-based; parameters: dose 10 mg/kg, route intraperitoneal; details: read-out: Drug uptake; method in brief: as §3
[22] = target: CYP2C9 (Homo sapiens, UniProt P11712); experiment: Inhibition of human CYP2C9 using diclofenac as substrate at 10 uM; format: ADME; details: probe diclofenac
[23] = Plasma concentration in CD1 mouse at 10 mg/kg, ip after 2 hrs; format: ADME, organism-based; parameters: dose 10 mg/kg, route intraperitoneal; method in brief: as §3
[24] = target: CYP3A (Homo sapiens, UniProt P08684+P20815+P24462+Q9HB55); experiment: Inhibition of human CYP3A using midazolam as substrate at 10 uM; format: ADME; details: probe midazolam
Method in brief: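 Human liver microsomes, test compound at 10 µM, midazolam as CYP3A substrate; percent inhibition reported; run by a contract lab.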

[25] = Plasma protein binding in human at 10 uM; format: ADME, cell-free
Method in brief: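 Human plasma protein binding determined at 10 µM compound, expressed as % bound.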

[26] = target: T5, CYP2B6 (Homo sapiens, UniProt P20813); experiment: Inhibition of human CYP2B6 using bupropion as substrate at 10 uM; format: ADME; details: probe bupropion
T5 sequence (P20813 whole entry): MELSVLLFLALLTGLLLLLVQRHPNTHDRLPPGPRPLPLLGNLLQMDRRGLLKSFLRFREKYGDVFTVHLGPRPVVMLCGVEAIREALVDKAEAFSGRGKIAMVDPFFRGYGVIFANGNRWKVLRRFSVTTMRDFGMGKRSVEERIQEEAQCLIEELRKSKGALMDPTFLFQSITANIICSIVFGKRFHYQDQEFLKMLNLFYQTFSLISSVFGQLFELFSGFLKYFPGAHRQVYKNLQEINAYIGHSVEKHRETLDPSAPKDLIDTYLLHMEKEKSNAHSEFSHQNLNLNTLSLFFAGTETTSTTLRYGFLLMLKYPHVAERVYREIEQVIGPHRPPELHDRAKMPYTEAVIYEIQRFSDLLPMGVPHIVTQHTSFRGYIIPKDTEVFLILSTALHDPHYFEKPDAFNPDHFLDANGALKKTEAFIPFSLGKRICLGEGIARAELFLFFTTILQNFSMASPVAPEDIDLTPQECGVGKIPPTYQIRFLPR

[27] = tested on: Liver microsome; experiment: Metabolic stability in human liver microsomes; format: ADME
Method in brief: (§5)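 Incubation with human or CD-1 mouse liver microsomes for 1 h; stability expressed as % parent compound remaining.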

[28] = tested on: Liver; experiment: Metabolic stability in mouse liver microsomes; format: ADME; method in brief: as §5
[29] = target: T3, 5-hydroxytryptamine receptor 2A; experiment: Agonist activity at human 5-HT2A receptor expressed in HEK293 cells assessed as calcium flux by FLIPR assay relative to 5-HT; format: functional, cell-based; method in brief: as §1
[30] = tested on: Salmonella typhimurium; experiment: Mutagenic activity in Salmonella typhimurium TA1537 at 10 to 100 uM by ames test; format: toxicity, organism-based; details: salmonella enterica subsp. enterica serovar typhimurium; method in brief: as §2
[31] = tested on: Salmonella typhimurium; experiment: Mutagenic activity in Salmonella typhimurium TA1535 at 10 to 100 uM by ames test in presence of S9 mixture; format: toxicity, organism-based; details: salmonella enterica subsp. enterica serovar typhimurium; method in brief: as §2
[32] = target: T2, 5-hydroxytryptamine receptor 2B; experiment: Agonist activity at 5HT2B receptor (unknown origin) relative to control; method in brief: as §1
[33] = target: T1, 5-hydroxytryptamine receptor 2C; experiment: (§6) Agonist activity at 5HT2C receptor (unknown origin) relative to control
[34] = target: T4, 5-hydroxytryptamine receptor 2C (Homo sapiens); experiment: as §6
[35] = species: Homo sapiens; experiment: Selectivity ratio of EC50 for 5HT2B receptor (unknown origin) to EC50 for 5HT2C receptor (unknown origin)

T2 sequence (P41595 whole entry): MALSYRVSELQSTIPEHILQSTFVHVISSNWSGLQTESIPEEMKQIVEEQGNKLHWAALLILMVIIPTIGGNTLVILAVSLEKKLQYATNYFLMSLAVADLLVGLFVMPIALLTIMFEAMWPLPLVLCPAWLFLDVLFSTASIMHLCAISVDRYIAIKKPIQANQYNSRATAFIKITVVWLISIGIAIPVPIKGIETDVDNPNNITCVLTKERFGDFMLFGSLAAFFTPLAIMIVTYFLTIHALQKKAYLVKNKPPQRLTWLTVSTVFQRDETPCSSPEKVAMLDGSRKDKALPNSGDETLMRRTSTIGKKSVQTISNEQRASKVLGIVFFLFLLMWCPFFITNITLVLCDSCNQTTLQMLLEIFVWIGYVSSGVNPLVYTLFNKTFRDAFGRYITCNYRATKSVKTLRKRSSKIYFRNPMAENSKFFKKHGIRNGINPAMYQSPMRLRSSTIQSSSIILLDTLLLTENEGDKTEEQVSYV
T3 sequence (P28223 whole entry): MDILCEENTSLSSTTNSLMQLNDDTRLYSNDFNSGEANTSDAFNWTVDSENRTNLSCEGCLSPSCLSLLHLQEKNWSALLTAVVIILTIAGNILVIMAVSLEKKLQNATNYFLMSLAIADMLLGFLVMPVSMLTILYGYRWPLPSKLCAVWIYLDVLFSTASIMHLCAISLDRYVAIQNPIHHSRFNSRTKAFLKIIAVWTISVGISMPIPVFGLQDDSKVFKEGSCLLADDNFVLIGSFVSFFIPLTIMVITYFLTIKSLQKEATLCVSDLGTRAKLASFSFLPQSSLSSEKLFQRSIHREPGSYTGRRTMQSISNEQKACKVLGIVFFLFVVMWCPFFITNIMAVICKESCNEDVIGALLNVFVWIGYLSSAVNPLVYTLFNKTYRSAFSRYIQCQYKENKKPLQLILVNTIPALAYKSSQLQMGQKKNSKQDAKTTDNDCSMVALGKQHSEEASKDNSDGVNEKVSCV
Sequence of CYP2C9 (P11712 whole entry): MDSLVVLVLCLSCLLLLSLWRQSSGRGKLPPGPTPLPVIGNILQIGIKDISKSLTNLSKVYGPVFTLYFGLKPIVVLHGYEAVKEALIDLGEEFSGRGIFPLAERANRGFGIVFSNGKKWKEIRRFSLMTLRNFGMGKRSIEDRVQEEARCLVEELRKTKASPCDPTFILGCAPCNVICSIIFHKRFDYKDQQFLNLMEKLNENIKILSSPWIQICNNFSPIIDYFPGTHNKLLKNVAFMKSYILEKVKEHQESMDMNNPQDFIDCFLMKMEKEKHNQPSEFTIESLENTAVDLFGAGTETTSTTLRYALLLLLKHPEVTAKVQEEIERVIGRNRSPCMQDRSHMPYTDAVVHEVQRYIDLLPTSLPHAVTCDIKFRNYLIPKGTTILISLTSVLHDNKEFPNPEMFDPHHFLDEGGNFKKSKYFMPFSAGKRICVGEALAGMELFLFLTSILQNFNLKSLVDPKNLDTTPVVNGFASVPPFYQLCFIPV
Sequence of CYP2D6 (P10635 whole entry): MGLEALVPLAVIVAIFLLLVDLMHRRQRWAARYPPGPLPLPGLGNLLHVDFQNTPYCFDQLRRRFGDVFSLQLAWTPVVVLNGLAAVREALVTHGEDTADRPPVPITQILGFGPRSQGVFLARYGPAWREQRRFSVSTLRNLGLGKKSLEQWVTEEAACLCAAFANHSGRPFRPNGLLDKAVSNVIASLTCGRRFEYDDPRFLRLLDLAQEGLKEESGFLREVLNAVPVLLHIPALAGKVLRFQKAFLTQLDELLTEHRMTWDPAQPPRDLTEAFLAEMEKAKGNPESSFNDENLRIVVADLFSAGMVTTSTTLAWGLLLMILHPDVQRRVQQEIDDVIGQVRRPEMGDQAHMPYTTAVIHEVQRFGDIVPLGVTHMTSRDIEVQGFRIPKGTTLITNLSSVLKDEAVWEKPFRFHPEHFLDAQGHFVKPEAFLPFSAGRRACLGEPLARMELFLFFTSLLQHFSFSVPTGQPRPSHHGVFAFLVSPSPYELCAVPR
Sequence of CYP2C19 (P33261 whole entry): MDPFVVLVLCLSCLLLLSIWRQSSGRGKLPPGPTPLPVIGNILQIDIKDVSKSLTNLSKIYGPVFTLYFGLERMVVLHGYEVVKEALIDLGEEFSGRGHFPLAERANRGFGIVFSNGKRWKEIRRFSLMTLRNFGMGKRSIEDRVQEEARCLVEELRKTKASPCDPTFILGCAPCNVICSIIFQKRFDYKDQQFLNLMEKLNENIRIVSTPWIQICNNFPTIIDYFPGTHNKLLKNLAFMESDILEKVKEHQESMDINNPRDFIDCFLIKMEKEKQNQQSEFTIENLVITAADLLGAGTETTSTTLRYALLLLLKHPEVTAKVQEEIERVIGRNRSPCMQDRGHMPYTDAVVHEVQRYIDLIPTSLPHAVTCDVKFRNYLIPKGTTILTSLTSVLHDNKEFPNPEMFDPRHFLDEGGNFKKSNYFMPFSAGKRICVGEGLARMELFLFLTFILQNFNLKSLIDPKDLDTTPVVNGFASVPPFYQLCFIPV

CCCOc1ccc(Cl)cc1[C@H]1C[C@@H]1CN
Ratio EC50 [1]: 33 | EC50 [2]: 103 nM | EC50 [3]: 3440 nM | Activity [4]: inactive | Emax [5]: 25% | Emax [6]: 72%

Cl.NC[C@H]1C[C@@H]1c1cc(Cl)ccc1OCCF
Activity [7]: Non-toxic | Activity [8]: Non-toxic | inhibition at 10 µM [9]: 79% | Activity [10]: Non-toxic | Activity [11]: Non-toxic | concentration at 0.5 h [12]: 1200 ng/mL | EC50 [13]: 1480 nM | Activity [14]: Non-toxic | Activity [15]: Active | inhibition at 10 µM [16]: 21% | Activity [17]: Non-toxic | EC50 [2]: 32 nM | concentration at 2 h [18]: 13400 ng/g | permeability [19]: 35.5 ×10⁻⁶ cm/s | permeability [20]: 17.5 ×10⁻⁶ cm/s | concentration at 0.5 h [21]: 12800 ng/g | inhibition at 10 µM [22]: 33% | EC50 [3]: 632 nM | concentration at 2 h [23]: 874 ng/mL | inhibition at 10 µM [24]: 22% | PPB [25]: 57% | inhibition at 10 µM [26]: 58% | Stability [27]: 95% | Emax [5]: 31% | Stability [28]: 74% | Emax [6]: 86% | Emax [29]: 35% | Activity [30]: Non-toxic | Activity [31]: Non-toxic

Clc1cccc(COc2cncc(N3CCNCC3)n2)c1
EC50 [32]: 65.3 nM | Emax [32]: 57% | EC50 [33]: 0.11 nM | Emax [34]: 93% | Ratio EC50 [35]: 600
